Assay results reported in article PMC9589333 (ERJ Open Research, 2022).

Key:
healthy male subjects = test: Phase I study; format: in vivo, human; conditions: for Body weight, mean±SD change from baseline: placebo 0.21±1.06
How it was run: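 Healthy males aged 18–45 years with BMI 18.5–29.9 kg·m−2, partially randomised to oral test compound or matching placebo. Single doses were 36 or 48 mg, fasted and patient-blinded. Twice-daily doses were 6 or 12 mg over 14 days, fed and double-blind. Drug-related AEs were graded mild, moderate or severe. ECG, laboratory tests and, for multiple dosing, suicidality were also assessed. Descriptive statistics only.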

[1] = test system: patients with idiopathic pulmonary fibrosis; test: Phase Ic study; format: in vivo, human
How it was run: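 Randomised, double-blind, placebo-controlled within-dose-group study at 11 European sites. Patients with IPF, aged ≥40 years, had no nintedanib or pirfenidone within 30 days and none planned. Dosing was oral, 18 mg twice daily, for up to 12 weeks, reduced to 4 weeks by amendment. Drug-related AEs were graded mild, moderate or severe. ECG, laboratory tests and suicidality were also assessed. Descriptive statistics only.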

[2] = Phase I study: pharmacokinetics of BI 1015550 in plasma and urine; format: in vivo, human; conditions: for AUCτ,1 / Cmax / RA,AUC (accumulation ratio) / RA,Cmax (accumulation ratio) / AUCτ,ss / CLR,0–120 (renal clearance) / fe0–120 (fraction excreted unchanged in urine 0–120 h) / AUC0−∞: gMean; for AUCτ,ss: steady state
How it was run: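 Oral test compound was given to healthy males as single doses (36 or 48 mg, fasted) or 6 or 12 mg twice daily (fed). Twice-daily dosing was a morning dose on day 1, none on day 2 (34-h sampling), days 3–13 twice daily, and a morning dose on day 14. Read-outs were plasma Cmax, AUC0–∞, first-dose and steady-state AUCτ, accumulation ratios and 0–120 h urinary excretion, reported as gMean with gCV.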

[3] = Phase Ic study: pharmacokinetics of BI 1015550 in plasma; format: in vivo, human
How it was run: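 IPF patients received oral 18 mg twice daily. Plasma Cmax and AUCτ,1 were taken after the first dose on day 1, and Cmax,ss and AUCτ,ss after the morning dose on day 14. Accumulation ratios were calculated as steady-state over single-dose values. Results are reported as geometric mean with gCV.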

human lung fibroblast = conditions: in vitro; cited from earlier work
[4] = test system: patients with idiopathic pulmonary fibrosis; test: Phase Ic study: exploratory lung function efficacy endpoints; format: in vivo, human; conditions: IPF, 18 mg twice daily
[5] = IPF, 18 mg twice daily, placebo 40.0%
[6] = after single and multiple oral administration

For `[O-][S+]1CCc2nc(N3CCC(c4ncc(Cl)cn4)CC3)nc(NC3(CO)CCC3)c21` (centres unmarked) [BI 1015550], the “Subjects with any AE” value (healthy male subjects; MRD 6 mg twice daily, n=8) was 2 (25.0) n (%), the “Subjects with investigator-defined drug-related AEs” value (healthy male subjects; MRD 6 mg twice daily, n=8) was 2 (25.0) n (%) and the “Body weight, mean±SD change from baseline” value (healthy male subjects; MRD 6 mg twice daily) was “–1.21±0.43 kg”. The “Clinically relevant laboratory finding: increase in blood triglycerides, considered drug-related” value (healthy male subjects; MRD 12 mg twice daily) was “one subject”, the “Subjects with any AE” value (healthy male subjects; MRD 12 mg twice daily, n=8) was 5 (62.5) n (%) and the “Subjects with investigator-defined drug-related AEs” value (healthy male subjects; MRD 12 mg twice daily, n=8) was 4 (50.0) n (%). For the same compound, the “Body weight, mean±SD change from baseline” value (healthy male subjects; MRD 12 mg twice daily) was “–1.34±1.61 kg”, the “Suicidal ideation or behaviour (C-SSRS)” value (healthy male subjects; MRD part) was “No incidence” and the Gastrointestinal disorders (healthy male subjects; MRD part, placebo 12.5%) was 18.8%. The “Nervous system disorders (headache)” value (healthy male subjects; MRD part, placebo 12.5%) was 31.3%, the “Subjects with AEs” value (healthy male subjects; MRD part, placebo 37.5%) was 43.8% and the “Subjects with any AE” value (healthy male subjects; MRD total, n=16) was 7 (43.8) n (%). The “Subjects with investigator-defined drug-related AEs” value (healthy male subjects; MRD total, n=16) was 6 (37.5) n (%), the “Subjects with any AE” value (healthy male subjects; SRD 36 mg single dose, n=6) was 4 (66.7) n (%) and the “Subjects with investigator-defined drug-related AEs” value (healthy male subjects; SRD 36 mg single dose, n=6) was 2 (33.3) n (%). The “Subjects with any AE” value (healthy male subjects; SRD 48 mg single dose, n=6) was 4 (66.7) n (%), the “Subjects with investigator-defined drug-related AEs” value (healthy male subjects; SRD 48 mg single dose, n=6) was 4 (66.7) n (%) and the “Deaths, severe AEs, serious AEs, AEs of special interest or other significant AEs” value (healthy male subjects; SRD and MRD parts) was “no reported”. For the same compound, the “ECG recordings or vital signs” value (healthy male subjects; SRD and MRD parts) was “no clinically relevant findings”, the “Intensity of all AEs” value (healthy male subjects; SRD and MRD parts) was “mild or moderate” and the Gastrointestinal disorders (healthy male subjects; SRD part, placebo 16.7%) was 25.0%. For the same compound, the “Nervous system disorders (headache and dizziness)” value (healthy male subjects; SRD part, placebo 16.7%) was 41.7%, the “Subjects with AEs” value (healthy male subjects; SRD part, placebo 16.7%) was 66.7% and the “Subjects with any AE” value (healthy male subjects; SRD total, n=12) was 8 (66.7) n (%). The “Subjects with investigator-defined drug-related AEs” value (healthy male subjects; SRD total, n=12) was 6 (50.0) n (%), the “Subjects with drug-related AEs” value (healthy male subjects; multiple doses (MRD total), placebo 12.5%) was 37.5% and the “Subjects with drug-related AEs” value (healthy male subjects; single dose (SRD total), placebo 16.7%) was 50.0%. For the same compound, the “Mean observed weight loss” value ([1]; IPF patients treated for up to 12 weeks, placebo –1.18) was “–1.74 kg”, the “12-lead ECG or vital signs” value ([1]; IPF, 18 mg twice daily) was “no clinically relevant findings” and the “C-reactive protein (laboratory tests)” value ([1]; IPF, 18 mg twice daily) was “slight increase”. For the same compound, the Deaths ([1]; IPF, 18 mg twice daily) was “no reported deaths”, the Diarrhoea ([1]; IPF, 18 mg twice daily) was 40.0% and the Nasopharyngitis ([1]; IPF, 18 mg twice daily) was 40%. For the same compound, the “Severe AE (considered drug related, led to discontinuation)” value ([1]; IPF, 18 mg twice daily) was “one severe AE of insomnia”, the “Suicidal ideation or behaviour (C-SSRS)” value ([1]; IPF, 18 mg twice daily) was “no cases” and the “Body weight, difference between the two treatment groups” value ([1]; IPF, 18 mg twice daily vs placebo) was “no notable difference”. For the same compound, the “AE leading to discontinuation of study drug” value ([1]; IPF, 18 mg twice daily, n=10) was 1 (10.0) n (%), the “Investigator-defined drug-related AE” value ([1]; IPF, 18 mg twice daily, n=10) was 9 (90.0) n (%) and the “Patients requiring or prolonging hospitalisation” value ([1]; IPF, 18 mg twice daily, n=10) was 1 (10.0) n (%). For the same compound, the “Patients with AESI (hepatic injury)” value ([1]; IPF, 18 mg twice daily, n=10) was 0 (0.0) n (%), the “Patients with SAEs” value ([1]; IPF, 18 mg twice daily, n=10) was 1 (10.0) n (%) and the “Patients with other significant AEs according to ICH E3” value ([1]; IPF, 18 mg twice daily, n=10) was 1 (10.0) n (%). For the same compound, the “Severe AEs” value ([1]; IPF, 18 mg twice daily, n=10) was 1 (10.0) n (%), the Gastrointestinal disorders [1, 5] was 80.0% and the Infections and infestations [1, 5] was 50.0%. For the same compound, the “Patients with drug-related AEs” value ([1]; IPF, 18 mg twice daily, placebo 60.0%) was 90.0%, the “Dose proportionality of AUC” value ([2]; 36 mg to 48 mg single dose and 6 mg to 12 mg twice daily) was “dose-proportional increase in AUC” and the “Median time from last dosing to the maximum measured concentration” value [2, 6] was 1.25 to 1.52 h. The Terminal half-lives [2, 6] was 16 to 27 h, the “AUCτ,1” value ([2]; MRD 6 mg twice daily, after first dose, fed, n=8, gCV 24.8%) was 564 nmol·h/L and the Cmax ([2]; MRD 6 mg twice daily, after first dose, fed, n=8, gCV 28.2%) was 103 nM. The “RA,AUC (accumulation ratio)” value ([2]; MRD 6 mg twice daily, fed, n=8, gCV 9.91%) was 1.85, the “RA,Cmax (accumulation ratio)” value ([2]; MRD 6 mg twice daily, fed, n=8, gCV 35.0%) was 1.60 and the “AUCτ,ss” value ([2]; MRD 6 mg twice daily, fed, n=8, gCV 25.7%) was 1050 nmol·h/L. The “AUCτ,1” value ([2]; MRD 12 mg twice daily, after first dose, fed, n=8, gCV 15.9%) was 1370 nmol·h/L, the Cmax ([2]; MRD 12 mg twice daily, after first dose, fed, n=8, gCV 29.9%) was 229 nM and the “RA,AUC (accumulation ratio)” value ([2]; MRD 12 mg twice daily, fed, n=8, gCV 14.8%) was 1.68. For the same compound, the “RA,Cmax (accumulation ratio)” value ([2]; MRD 12 mg twice daily, fed, n=8, gCV 23.6%) was 1.52, the “AUCτ,ss” value ([2]; MRD 12 mg twice daily, fed, n=8, gCV 15.8%) was 2300 nmol·h/L and the “CLR,0–120 (renal clearance)” value ([2]; SRD 36 mg, fasted, n=4, gCV 21.5%) was 30.5^+ mL·min^−1. For the same compound, the “fe0–120 (fraction excreted unchanged in urine 0–120 h)” value ([2]; SRD 36 mg, fasted, n=5, gCV 45.2%) was 12.5^¶ %, the Cmax ([2]; SRD 36 mg, fasted, n=6, gCV 20.7%) was 710 nM and the “AUC0−∞” value ([2]; SRD 36 mg, fasted, n=6, gCV 21.2%) was 5910 nmol·h/L. For the same compound, the “fe0–120 (fraction excreted unchanged in urine 0–120 h)” value ([2]; SRD 48 mg, fasted, n=4, gCV 13.4%) was 12.1^+ %, the “CLR,0–120 (renal clearance)” value ([2]; SRD 48 mg, fasted, n=4, gCV 20.6%) was 25.2^+ mL·min^−1 and the “AUC0−∞” value ([2]; SRD 48 mg, fasted, n=5, gCV 17.2%) was 8700^¶ nmol·h·L^−1. The Cmax ([2]; SRD 48 mg, fasted, n=6, gCV 15.5%) was 955 nM, the Steady state reached ([2]; multiple twice-daily administrations) was no more than 6 days and the “Exposure predictions (AUC0-24,ss) versus predefined exposure threshold” value ([3]; 24 mg twice-daily dose group (not dosed)) was “exceeded the predefined exposure threshold”. For the same compound, the “Administrations until 95% of the steady-state concentration was reached” value ([3]; IPF, 18 mg twice daily) was “approximately five”, the “Accumulation ratio based on AUCτ” value ([3]; gMean, IPF, 18 mg twice daily) was 1.87 and the “Accumulation ratio based on Cmax” value ([3]; gMean, IPF, 18 mg twice daily) was 1.66. For the same compound, the “AUCτ,1” value ([3]; gMean, IPF, 18 mg twice daily, day 1 after first dose, n=10, gCV 18.2%) was 1990 nmol·h/L, the Cmax ([3]; gMean, IPF, 18 mg twice daily, day 1 after first dose, n=10, gCV 23.1%) was 277 nM and the “AUCτ,ss” value ([3]; gMean, IPF, 18 mg twice daily, day 14 steady state, n=10, gCV 49.5%) was 3.72 µM·h. The “Difference in pharmacokinetic parameters between healthy volunteers and patients with IPF” value ([3]; in vivo) was “no difference”, the “Human lung fibroblast proliferation” value (human lung fibroblast) was “inhibition” and the Myofibroblast transformation (human lung fibroblast) was “inhibition”. The “Effect on lung function parameters” value ([4]; over the course of the trial) was “no clear effect” and the “Trend towards a slight reduction in FVC over time (seen in placebo group)” value ([4]; data not shown) was “not observed”.
